14 compounds from ChEMBL document CHEMBL2390844, “Evaluation of bioactivities of chlorokojic acid derivatives against dermatophytes couplet with cytotoxicity” (Bioorg Med Chem Lett, 2013) can be followed below.

Converted amounts (≈) assume the structure as drawn.

Data set [1] has as its system Epidermophyton floccosum. As to the kind of experiment: Antidermatophytic activity against Epidermophyton floccosum isolate after 7 days by broth microdilution method. It counts as functional. Particulars: 168 h. Summed up:
(§1)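 Broth microdilution per CLSI in RPMI 1640 with L-glutamine, no bicarbonate, buffered to pH 7.0 with 0.165 M MOPS, filter-sterilized. Test dilution series 128-0.0625 μg mL⁻¹; sterility and growth (inoculum) controls on each plate. Wells inoculated, incubated 28°C for 7 days, read visually with an inverted mirror; MIC recorded. Triplicate.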

Data set [2] in a line: Antidermatophytic activity against Trichophyton mentagrophytes var. erinacei NCPF 375 after 7 days by broth microdilution method. Particulars: Arthroderma benhamiae. It counts as functional. Summed up: as §1
(Broth dilution looks for growth in wells or tubes with falling amounts of substance.)

Data set [3] deals with Nannizzia gypsea. As to the kind of experiment: Antidermatophytic activity against Microsporum gypseum isolate after 7 days by broth microdilution method. It counts as functional. To be noted: 168 h. The essentials:
as §1

The test system of data set [4] is Epidermophyton floccosum. As to the kind of experiment: Antidermatophytic activity against Epidermophyton floccosum RSKK 3027 after 7 days by broth microdilution method. It counts as functional. To be noted: RSKK 3027, 168 h. Summed up:
as §1

Data set [5] can be described thus: Cytotoxicity against human HeLa cells. Particulars: read-out: MNCC. It counts as cell-based. Summed up:
(§2)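 Maximum non-toxic concentration (MNTC) determined in HeLa and MRC-5 cells by a previously described method, based on cellular morphological alteration.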

The nature of data set [6]: Antidermatophytic activity against Trichophyton mentagrophytes var. erinacei isolate after 7 days by broth microdilution method. Type of data set: functional. Particulars: Arthroderma benhamiae. Summed up: as §1
Data set [7] is described as follows: Cytotoxicity against human MRC5 cells. It counts as cell-based. Particulars: read-out: MNCC. Summed up: as §2
Data set [8] concerns Nannizzia gypsea. As to the kind of experiment: Antidermatophytic activity against Microsporum gypseum NCPF 580 after 7 days by broth microdilution method. It counts as functional. Particulars: NCPF 580, 168 h. The essentials: as §1

Turning to `O=C(OCc1ccccc1)N1CCN(Cc2oc(CCl)cc(=O)c2O)CC1`, the minimum inhibitory concentration (MIC) came out at 8 µg/mL (≈ 20.4 µM) with Epidermophyton floccosum [1]; 4 µg/mL (≈ 10.2 µM) in data set [2]; 8 µg/mL (≈ 20.4 µM) with Nannizzia gypsea [3]; 4 µg/mL (≈ 10.2 µM) with Epidermophyton floccosum [4]; 8 µg/mL (≈ 20.4 µM) in data set [6]; 4 µg/mL (≈ 10.2 µM) against Nannizzia gypsea [8]. In addition, the values for the MNTC in data set [5] and in data set [7] were at least 256 µg/mL and at least 128 µg/mL, respectively.
For `O=c1cc(CCl)oc(CN2CCN(c3ccc([N+](=O)[O-])cc3)CC2)c1O`, the MIC worked out at 32 µg/mL (≈ 84.3 µM) in the data set on Epidermophyton floccosum [1]; 16 µg/mL (≈ 42.1 µM) in data set [2]; 32 µg/mL (≈ 84.3 µM) in the data set on Nannizzia gypsea [3]; 16 µg/mL (≈ 42.1 µM) with Epidermophyton floccosum [4]; 32 µg/mL (≈ 84.3 µM) in data set [6]; 16 µg/mL (≈ 42.1 µM) in the data set on Nannizzia gypsea [8]. Besides, the MNTC in data set [5] and in data set [7] was at least 512 µg/mL each time.
For `O=c1cc(CCl)oc(CN2CC=C(c3ccccc3)CC2)c1O`, the MIC in the data set on Epidermophyton floccosum [1] came to 16 µg/mL (≈ 48.2 µM); in data set [2], 8 µg/mL (≈ 24.1 µM); against Nannizzia gypsea [3], 16 µg/mL (≈ 48.2 µM); with Epidermophyton floccosum [4] it was 8 µg/mL (≈ 24.1 µM); in data set [6], 16 µg/mL (≈ 48.2 µM); with Nannizzia gypsea [8], 8 µg/mL (≈ 24.1 µM). Also, the MNTC in data set [5] and in data set [7] was at least 256 µg/mL in each case.
As for `O=c1cc(CCl)oc(CN2CCN(c3ccccc3F)CC2)c1O`, the MIC against Epidermophyton floccosum [1] was determined as 32 µg/mL (≈ 90.7 µM); in data set [2] it was 8 µg/mL (≈ 22.7 µM); with Nannizzia gypsea [3], 16 µg/mL (≈ 45.4 µM); against Epidermophyton floccosum [4], 16 µg/mL (≈ 45.4 µM); in data set [6], 16 µg/mL (≈ 45.4 µM); against Nannizzia gypsea [8], 8 µg/mL (≈ 22.7 µM). The MNTC in data set [7] is at least 128 µg/mL.
Regarding `O=c1cc(CCl)oc(CN2CCN(CC3CCCCC3)CC2)c1O`, the MIC against Epidermophyton floccosum [1] is 8 µg/mL (≈ 22.5 µM); in data set [2], 4 µg/mL (≈ 11.3 µM); in the data set on Nannizzia gypsea [3], 8 µg/mL (≈ 22.5 µM); in the data set on Epidermophyton floccosum [4] it was 4 µg/mL (≈ 11.3 µM); in data set [6], 8 µg/mL (≈ 22.5 µM); against Nannizzia gypsea [8] it was 4 µg/mL (≈ 11.3 µM). The results for the MNTC in data set [5] and in data set [7] were at least 256 µg/mL and at least 512 µg/mL, respectively.
With `CCC(C)n1ncn(-c2ccc(N3CCN(c4ccc(OCC5COC(Cn6cncn6)(c6ccc(Cl)cc6Cl)O5)cc4)CC3)cc2)c1=O` (stereo not drawn) [ITRACONAZOLE], the minimum inhibitory concentration (MIC) against Epidermophyton floccosum [1] was 0.25 µg/mL (≈ 0.354 µM); in data set [2], 0.25 µg/mL (≈ 0.354 µM); in the data set with Nannizzia gypsea [3] it was 0.25 µg/mL (≈ 0.354 µM); against Epidermophyton floccosum [4] it was 0.125 µg/mL (≈ 0.177 µM); in data set [6] it was 0.5 µg/mL (≈ 0.709 µM); in the data set with Nannizzia gypsea [8] it was 0.125 µg/mL (≈ 0.177 µM).
For the compound `O=c1cc(CCl)oc(CN2CCN(C3CCCCC3)CC2)c1O`, the MIC in the data set with Epidermophyton floccosum [1] was 32 µg/mL (≈ 93.9 µM); in data set [2], 16 µg/mL (≈ 46.9 µM); with Nannizzia gypsea [3] it was 32 µg/mL (≈ 93.9 µM); with Epidermophyton floccosum [4], 16 µg/mL (≈ 46.9 µM); in data set [6], 16 µg/mL (≈ 46.9 µM); against Nannizzia gypsea [8] it was 16 µg/mL (≈ 46.9 µM). The MNTC in data set [5] and in data set [7] was at least 512 µg/mL throughout.
On to `O=c1cc(CCl)oc(CN2CCN(Cc3ccc(Cl)cc3)CC2)c1O`, for which the minimal inhibitory concentration (MIC) in the data set on Epidermophyton floccosum [1] amounted to 8 µg/mL (≈ 20.9 µM); in data set [2] it was 4 µg/mL (≈ 10.4 µM); against Nannizzia gypsea [3] it was 8 µg/mL (≈ 20.9 µM); in the data set with Epidermophyton floccosum [4], 4 µg/mL (≈ 10.4 µM); in data set [6] it was 8 µg/mL (≈ 20.9 µM); against Nannizzia gypsea [8], 4 µg/mL (≈ 10.4 µM). The MNTC in data set [5] and in data set [7] was at least 128 µg/mL each time.
In the case of `O=C(C1CCCCC1)N1CCN(Cc2oc(CCl)cc(=O)c2O)CC1`, the MIC against Epidermophyton floccosum [1] worked out at 32 µg/mL (≈ 86.8 µM); in data set [2], 8 µg/mL (≈ 21.7 µM); against Nannizzia gypsea [3], 32 µg/mL (≈ 86.8 µM); in the data set with Epidermophyton floccosum [4], 16 µg/mL (≈ 43.4 µM); in data set [6] it was 16 µg/mL (≈ 43.4 µM); in the data set on Nannizzia gypsea [8] it was 16 µg/mL (≈ 43.4 µM). Moreover, the MNTC in data set [5] and in data set [7] was at least 128 µg/mL throughout.
With `O=c1cc(CCl)oc(CN2CCN(c3ccc(F)cc3)CC2)c1O`, the MIC was 16 µg/mL (≈ 45.4 µM) against Epidermophyton floccosum [1]; 8 µg/mL (≈ 22.7 µM) in data set [2]; 16 µg/mL (≈ 45.4 µM) against Nannizzia gypsea [3]; 8 µg/mL (≈ 22.7 µM) in the data set with Epidermophyton floccosum [4]; 8 µg/mL (≈ 22.7 µM) in data set [6]; 8 µg/mL (≈ 22.7 µM) against Nannizzia gypsea [8]. For the same compound, the MNTC in data set [7] is at least 128 µg/mL.
As to `O=c1cc(CCl)oc(CN2CC=C(c3ccc(Cl)cc3)CC2)c1O`, the MIC (with Epidermophyton floccosum [1]; in data set [2]; in the data set with Nannizzia gypsea [3]; with Epidermophyton floccosum [4]; in data set [6]; in the data set with Nannizzia gypsea [8]) was 8 µg/mL (≈ 21.8 µM) each time. Further, the MNTC in data set [5] and in data set [7] was at least 256 µg/mL each time.
With `Cc1cccc(CN2CCN(Cc3oc(CCl)cc(=O)c3O)CC2)c1`, the minimal inhibitory concentration (MIC) with Epidermophyton floccosum [1] worked out at 32 µg/mL (≈ 88.2 µM); in data set [2] it was 16 µg/mL (≈ 44.1 µM); in the data set with Nannizzia gypsea [3] it was 32 µg/mL (≈ 88.2 µM); with Epidermophyton floccosum [4], 16 µg/mL (≈ 44.1 µM); in data set [6] it was 16 µg/mL (≈ 44.1 µM); against Nannizzia gypsea [8], 16 µg/mL (≈ 44.1 µM). Besides, the MNTC in data set [5] and in data set [7] was at least 512 µg/mL each time.
As to `O=c1cc(CCl)oc(CN2CCN(Cc3ccccc3)CC2)c1O`, the MIC with Epidermophyton floccosum [1] is 32 µg/mL (≈ 91.7 µM); in data set [2], 16 µg/mL (≈ 45.9 µM); in the data set with Nannizzia gypsea [3] it was 32 µg/mL (≈ 91.7 µM); with Epidermophyton floccosum [4] it was 16 µg/mL (≈ 45.9 µM); in data set [6], 32 µg/mL (≈ 91.7 µM); in the data set on Nannizzia gypsea [8] it was 16 µg/mL (≈ 45.9 µM). For the same compound, the MNTC in data set [5] and in data set [7] was at least 512 µg/mL throughout.
Turning to `N#CC1(c2ccccc2)CCN(Cc2oc(CCl)cc(=O)c2O)CC1`, the minimal inhibitory concentration (MIC) in the data set on Epidermophyton floccosum [1] was 32 µg/mL (≈ 89.2 µM); in data set [2], 16 µg/mL (≈ 44.6 µM); in the data set with Nannizzia gypsea [3], 32 µg/mL (≈ 89.2 µM); against Epidermophyton floccosum [4], 16 µg/mL (≈ 44.6 µM); in data set [6] it was 32 µg/mL (≈ 89.2 µM); against Nannizzia gypsea [8], 16 µg/mL (≈ 44.6 µM). Further, the MNTC in data set [5] and in data set [7] was at least 256 µg/mL each time.

As a reminder, the MIC is the least concentration at which growth counts as inhibited.
